# Source: PubChem (Johns Hopkins Ion Channel Center)
# RGS4 block – human RGS4 inhibition | P49798 | HEK293 M3R/RGS4 inducible, Fluo-4 calcium flux; active compounds read high; triggered by carbachol at its EC20 | B-score at 10 µM | 310,000 compounds, 0.45% hits | AID 463165;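 active means B-score, a plate-corrected calcium signal, over three deviations above library mean, with baseline fluorescence within five deviations of library mean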;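 further: RGS4 expression induced by doxycycline in cells with stable M3 receptor; B-score is computed from the integrated fluorescence ratio over baseline after carbachol; higher B-score means a larger calcium signal and so more RGS4 inhibition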
# Target sequence (P49798 whole entry, looked up): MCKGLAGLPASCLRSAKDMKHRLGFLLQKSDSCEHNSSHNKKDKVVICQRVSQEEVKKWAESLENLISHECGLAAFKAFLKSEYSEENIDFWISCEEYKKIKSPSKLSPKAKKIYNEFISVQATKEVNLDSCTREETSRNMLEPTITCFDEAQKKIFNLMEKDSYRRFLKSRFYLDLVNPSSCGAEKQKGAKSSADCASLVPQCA
# MrgX1 ag – human MrgX1 receptor agonism, primary screen; Q96LB2; 310,000 compounds, 0.44% hits; B-score at 10 µM; MrgX1-HEK293 cells, Fluo-4 calcium fluorescence, agonist mode; active compounds read high; AID 588627;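 active means calcium response B-score plate-corrected fluorescence ratio at least 3 library SD, with starting fluorescence B-score inside 5 SD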
# Target sequence (Q96LB2 whole entry, looked up): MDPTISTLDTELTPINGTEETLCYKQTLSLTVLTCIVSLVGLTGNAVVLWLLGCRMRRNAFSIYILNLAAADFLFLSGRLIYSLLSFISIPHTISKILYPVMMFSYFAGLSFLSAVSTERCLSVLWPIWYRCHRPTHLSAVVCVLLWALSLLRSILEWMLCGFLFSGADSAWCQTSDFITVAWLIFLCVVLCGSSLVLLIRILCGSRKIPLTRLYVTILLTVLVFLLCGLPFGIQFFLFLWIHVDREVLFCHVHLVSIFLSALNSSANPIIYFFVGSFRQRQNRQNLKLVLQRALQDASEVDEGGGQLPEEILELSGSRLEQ
#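 Material: HEK293 cells stably expressing human MrgX1 receptor | Quantity: 15,000 cells per well | Times: Cells plated overnight, dye loaded 0.5 h 37 °C, 0.5 h room temperature | Measured by: Kinetic Fluo-4 NW fluorescence of intracellular calcium | Control set: Positive and negative controls per plate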
# MrgX1 PAM – human MrgX1 positive allosteric modulation, primary screen; 310,000 compounds, 0.63% hits; Q96LB2; B-score at 10 µM; AID 588675; MrgX1-HEK293, Fluo-4 calcium flux, FDSS; active compounds read high;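 active means plate-corrected calcium response at least 3 library SD above typical, normal starting fluorescence, not activating the receptor alone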;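 further: compound read alongside a low EC10 to EC30 dose of BAM8-22 agonist; peak minus trough fluorescence over baseline measured at the second addition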
# RGS4 act – RGS4 potentiation or activation | 310,000 compounds, 0.92% hits | HEK293 M3R/inducible RGS4, carbachol calcium flux Fluo4; active compounds read low | B-score at 10 µM | AID 463111;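 active means B-score of the integrated calcium signal more than 4 SD below the library mean, with starting fluorescence not abnormally high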;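 further: negative B-score means reduced calcium response which marks RGS4 activation or potentiation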
#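 Detection: kinetic calcium fluorescence imaging with Fluo4-AM dye, 2 µM / Material: HEK293 cells with stable M3R and inducible RGS4 / Schedule: recording 10 s baseline at 1 Hz, 100 s post-agonist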
# MrgX1 antagonist – blocks BAM8-22 activation of human MrgX1 receptor; Q96LB2; MRGX1-HEK293 calcium flux, Fluo-4, BAM8-22 antagonism; active compounds read low; B-score at 10 µM; 310,000 compounds, 1.3% hits; AID 588676;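 active means calcium-response B-score plate-corrected more than 3 library SD below zero, starting fluorescence within 5 deviations, no agonist response on first addition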;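 further: peak minus trough fluorescence over baseline after final BAM8-22 challenge near maximal dose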
# RGS4 inh valid – RGS4 inhibitor validation. calcium response, % at 10 µM. shares compounds with RGS4 block. 1,700 compounds, 65% hits. HEK293 M3R/RGS4, carbachol calcium Fluo-4 fluorescence; carbachol added at its EC20; 0 = buffer wells, 100 = carbachol control;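 active means duplicate-averaged calcium response above the buffer-only control mean plus 5 SD of those controls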;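 further: integrated fluorescence ratio F max minus min over baseline F0; higher response in RGS4-induced cells means RGS4 inhibition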
# RGS4 uninduced – non-induced cell nonspecific activity of RGS4 inhibitors; activity (percent), % at 10 µM; HEK293 M3R non-induced, carbachol calcium Fluo-4; submaximal (EC20) carbachol stimulus; buffer wells 0%, carbachol control wells 100%; shares compounds with RGS4 block; 1,900 compounds, 20% hits; call rule not given here;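 further: RGS4 induction absent so cells express M3R without RGS4; higher means more calcium signal and flags a non-specific hit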
# M3R basal Ca ctr – signal in non-induced cells without carbachol, RGS4 inhibitor counter-screen; shares compounds with RGS4 block; calcium response (agonist-mode artifact), % at 10 µM; HEK293 M3R/RGS4 non-induced, Fluo-4 calcium, no carbachol; normalised: buffer wells 0%, carbachol wells 100%; 1,900 compounds, 22% hits;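 active means duplicate-averaged calcium rise in uninduced cells above buffer wells' mean plus 5 SD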
# Numbers without * were called inactive; i = inactive; . = no result given. In the library only some 3.5% were active in any assay of this set; here they are far more common.
SMILES,RGS4 block,MrgX1 ag,MrgX1 PAM,RGS4 act,MrgX1 antagonist,RGS4 inh valid,RGS4 uninduced,M3R basal Ca ctr
CS(=O)(=O)N(CC(=O)N1CCOCC1)c1ccccc1,i,i,i,i,i,.,.,.
O=C1Nc2ccccc2C1=Nc1cccc(Cl)c1,41.3*,50.6*,i,i,i,28.0%*,54.5%*,16.0%*
NC1=NC(=Nc2ccc(Cl)cc2)c2ccccc21,7.96*,i,i,i,i,8.0%*,i,i
Cc1cc(C)c(NC(=O)CCN2C(=O)c3ccccc3S2(=O)=O)c(C)c1,i,i,i,i,i,.,.,.
CCc1ccc(Nc2nnc(SCc3cc(=O)n4ccsc4n3)s2)cc1,i,i,i,i,i,.,.,.
C=CCn1c(CSc2ccccc2[N+](=O)[O-])n[nH]c1=S,i,i,i,i,i,.,.,.
COc1cccc(CN2CCCC(C(=O)c3ccc4c(c3)OCO4)C2)c1O (stereo not drawn),i,i,i,i,i,.,.,.
O=C(O)CCC(=O)Nc1sc2c(c1C(=O)Nc1ccccc1)CCCCC2,5.46*,i,i,i,i,7.0%*,63.5%*,i
Clc1ccc(-c2csc(N/N=C\c3cccnc3)n2)cc1,i,i,i,i,i,.,65.0%*,i
CNc1nc(C)c([N+](=O)[O-])c(Nc2ccc(OC)cc2)n1,i,i,i,i,i,.,.,.
CCOC(=O)[C@@H]1[C@H]2COc3ccccc3[C@@H]2N2C(=O)N(c3ccc(Cl)cc3)C(=O)[C@]12C,i,i,i,i,i,i,i,i
N#Cc1c(NC(=O)CSc2ncn[nH]2)sc2c1CCCCC2,i,i,i,i,i,.,i,i
CC(C)(C)c1cc(N2CCOCC2)n2ncc(-c3ccccc3)c2n1,i,i,i,i,i,i,i,i
Cc1ccc(/C=N\NC(=O)c2ccc3c(c2)OCO3)o1,i,i,i,i,i,.,.,.
COc1ccc(CCNC(=O)Cn2cnc3c(cnn3-c3ccccc3Cl)c2=O)cc1OC,i,i,i,i,i,.,.,.
O=C(c1cccc(NS(=O)(=O)c2ccc(F)c(F)c2)c1)N1CCN(Cc2ccccc2)CC1,i,i,i,i,i,.,.,.
O=C(NCCc1ccccc1)c1cc(S(=O)(=O)N2CCCC2)ccc1F,i,i,i,i,i,.,.,.
Cc1ccc(S(=O)(=O)N2CCC(C(=O)NCCc3ccc(S(N)(=O)=O)cc3)CC2)cc1,i,i,i,i,i,.,.,.
O=C(CSC1=NCCS1)c1ccc(Cl)cc1,i,i,i,i,i,.,.,.
COc1cc2c(cc1OC)C(C1C(=O)CC(C)CC1=O)N(C(=O)CCl)CC2 (stereo not drawn),i,i,i,i,i,.,.,.
Cc1csc(NC(=O)CSCC(=O)O)c1-c1nc2ccccc2s1,10.7*,i,i,i,i,34.5%*,50.5%*,i
CCc1ccc(S(=O)(=O)/N=C2\C=C(NS(=O)(=O)c3ccccc3)C(=O)c3ccccc32)cc1,i,.,.,i,.,.,.,.
C=CCn1nc([N+](=O)[O-])nc1Sc1cccc2cccnc12,6.15*,i,i,i,i,30.5%*,i,i
CCCOc1ccc2c(c1)C(=NN=C(N)N)c1cc(OCCC)ccc1-2,4.73*,i,i,i,i,8.0%*,i,i
CCn1cc([N+](=O)[O-])c(C(=O)N2N=C(c3ccc(O)c(OC)c3)CC2c2ccccc2O)n1 (stereo not drawn),i,i,i,i,i,.,i,i
SMILES,RGS4 block,MrgX1 ag,MrgX1 PAM,RGS4 act,MrgX1 antagonist,RGS4 inh valid,RGS4 uninduced,M3R basal Ca ctr
Cc1ccc(CN(Cc2cc3cc4c(cc3[nH]c2=O)OCCO4)Cc2nnnn2Cc2ccco2)cc1,12.3*,i,i,i,i,i,i,16.5%*
COc1ccc(S(=O)(=O)n2nc(OC(=O)c3ccccc3)cc2N)cc1,i,i,i,i,i,.,.,.
CCCCn1c(SCC(=O)NC(C)CC)nc2ccc(N3CCOCC3)cc2c1=O (stereo not drawn),i,i,i,i,i,.,.,.
Cc1ccc(C2CC(c3ccccc3OC(F)F)Nc3ncnn32)cc1 (stereo not drawn),i,i,i,i,i,.,i,i
O=C(NC1CCCC1)C(c1ccccn1)N(C(=O)c1csnn1)c1ccccc1F (stereo not drawn),i,i,i,i,i,.,.,.
O=C(CSc1nnc(COc2ccc(Cl)cc2)o1)N1CCCCC1,i,i,i,i,i,.,.,.
CCOc1ccc(NC(=O)C2CC(=O)N(C(C)C)C2)cc1 (stereo not drawn),i,i,i,i,i,.,.,.
Nc1nc(Nc2ccc(Cl)cc2)nc(NCc2ccco2)c1[N+](=O)[O-],i,i,i,i,i,.,i,i
COc1ccc(-c2csc(NC(=O)c3ccco3)n2)cc1,i,i,i,i,i,i,i,i
O=C(/C=C\NCC(=O)c1ccccc1)c1ccc2ccccc2c1,6.52*,i,i,i,i,16.5%*,30.0%*,i
Cc1ccc(C(=O)N/C(=C\c2ccccc2)C(=O)NCc2cccnc2)cc1,i,i,i,i,i,i,i,i
O=C(N/N=C/c1ccc(N2CCOCC2)cc1)C1CC1,i,i,i,i,i,.,.,.
COC(=O)[C@@]12OC[C@]34[C@H]([C@@H](O)[C@@H]1O)[C@@]1(C)C(=O)C(O[C@@H]5OC(CO)[C@@H](O)[C@@H](O)[C@@H]5O)=C[C@@H](C)[C@@H]1C[C@H]3OC(=O)[C@H](OC(=O)/C=C(\C)C(C)(C)OC(C)=O)[C@@H]24 (stereo partly drawn),.,i,i,.,i,.,.,.
Cc1ccc(SCC(=O)NC(=O)NCCC(C)C)c(C)c1,i,i,i,i,i,.,.,.
Cc1ccc(NC(=S)N2CCSC2c2cccs2)cc1 (stereo not drawn),i,i,i,i,i,.,.,.
